Data from ChEMBL document CHEMBL5223067, “Functionalized resorcinarenes effectively disrupt the aggregation of αA66-80 crystallin peptide related to cataracts” (RSC Med Chem, 2021).
“And” between values parts separate entries of the source, which are not always exact repeats. Equal entries are not always repeated. The source made the active and inactive calls. The rule behind the calls is not given here.

Experiments:
[1] = target: T1, Alpha-crystallin A chain (Homo sapiens) (UniProt P02489); assay: Binding affinity to alphaA (66 to 80 residues) crystallin peptide in aqueous solution assessed as association constant at 1 mM by isothermal titration calorimetry
T1 sequence (whole entry): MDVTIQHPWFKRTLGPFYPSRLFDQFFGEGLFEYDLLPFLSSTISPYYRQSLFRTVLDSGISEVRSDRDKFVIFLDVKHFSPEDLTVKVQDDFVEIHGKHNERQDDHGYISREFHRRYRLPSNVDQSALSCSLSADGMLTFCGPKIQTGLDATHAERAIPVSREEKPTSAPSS
Outline: (§1)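 ITC at 298 K: sample cell filled with one partner at 1 mM, titrant at 15 mM in syringe, computer-automated injections. Blank titrations into plain solvent subtracted to remove heats of dilution. Data fitted to a 1:1 (one-site) binding model to give K, ΔH and ΔS.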

[2] = Binding affinity to histidine in aqueous solution assessed as change in entropy at 1 mM by isothermal titration calorimetry
Outline: (§2)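 ITC at 298 K. The sample cell holds one partner at 1 mM and the syringe holds titrant at 15 mM, added by automated injections. Titrations were run in water and in 10 mM Tris buffer pH 7.4. Blank titrations into plain solvent were subtracted to correct for heats of dilution. The data were fitted to a 1:1 (one-site) binding model to give K, ΔH and ΔS.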

[3] = Binding affinity to aspartic acid in aqueous solution assessed as gibbs free energy change at 1 mM by isothermal titration calorimetry; outline: as §1
[4] = Binding affinity to histidine in deuterium oxide solution assessed as change in complexation induced chemical shift at 2 mM by 1H NMR analysis
[5] = target: T1, Alpha-crystallin A chain (Homo sapiens); assay: Inhibition of alphaA (66 to 80 residues) crystallin peptide aggregation at peptide to ligand ratio of 0.2 to 5:1 incubated for 7 days by fluorescence aggregation assay; settings: time 7.0 day
Outline: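 5360 μM peptide in 10 mM Tris was mixed with receptor at 0.2:1 to 10:1 receptor:peptide ratios and incubated 7 days at 37 °C. Proteostat dye was added (1 μL per 10 μL sample) with positive/negative dye controls. Fluorescence was read at 25 °C. Triplicates; percent inhibition plotted vs log[concentration] to derive IC50.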

[6] = target: T1, Alpha-crystallin A chain (Homo sapiens); assay: Binding affinity to alphaA (66 to 80 residues) crystallin peptide in aqueous solution assessed as change in entropy at 1 mM by isothermal titration calorimetry; outline: as §1
[7] = Binding affinity to aspartic acid in deuterium oxide solution assessed as change in complexation induced chemical shift at 2 mM by 1H NMR analysis
[8] = Binding affinity to arginine in deuterium oxide solution assessed as change in complexation induced chemical shift at 2 mM by 1H NMR analysis
[9] = target: T1, Alpha-crystallin A chain (Homo sapiens); assay: Inhibition of alphaA (66 to 80 residues) crystallin peptide aggregation assessed as decrease in peptide-receptor complex and measured upto 2 hrs by ESI-MS analysis
Outline: (§3)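 Peptide and host (10 mM aqueous stocks) were mixed in equal parts to 5 mM each. Mixtures were diluted in ESI buffer (50% methanol, 49% water, 1% acetic acid) and analysed by positive-mode ESI-MS, either within 2 h of mixing or after incubation for 72+ h at 37 °C followed by 100-fold dilution.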

[10] = Binding affinity to aspartic acid in aqueous solution assessed as change in entropy at 1 mM by isothermal titration calorimetry; outline: as §2
[11] = Binding affinity to aspartic acid in aqueous solution assessed as association constant at 1 mM by isothermal titration calorimetry; outline: as §1
[12] = Binding affinity to histidine in aqueous solution assessed as association constant at 1 mM by isothermal titration calorimetry; outline: as §1
[13] = Binding affinity to histidine in aqueous solution assessed as change in enthalpy at 1 mM by isothermal titration calorimetry; outline: as §1
[14] = target: T1, Alpha-crystallin A chain (Homo sapiens); assay: Inhibition of alphaA (66 to 80 residues) crystallin peptide aggregation assessed decrease in large fibrillar aggregation at 1:1 peptide to ligand ratio incubated for 7 days by transmission electron microscopy; settings: time 7.0 day
Outline: (§4)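 Peptide incubated with receptor at 1:1 or 5:1 ratio for 7 days at 37 °C. A 10 μL aliquot taken on day 7 was loaded onto Formvar-carbon coated 200 mesh nickel grids and allowed to absorb for 2 h. Grids were washed three times with deionized water and blotted dry. Peptide-alone control; duplicate grids per sample; imaged by TEM.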

[15] = target: T1, Alpha-crystallin A chain (Homo sapiens); assay: Inhibition of alphaA (66 to 80 residues) crystallin peptide aggregation assessed as decrease in average diameter size distribution at 1:1 peptide to ligand ratio incubated for 7 days by dynamic light scattering (Rvb=12000+/-1500 nm); settings: time 7.0 day
[16] = target: T1, Alpha-crystallin A chain (Homo sapiens); assay: Inhibition of alphaA (66 to 80 residues) crystallin peptide aggregation assessed as amorphous small protein aggregates at 1:1 peptide to ligand ratio incubated for 7 days by transmission electron microscopy; settings: time 7.0 day; outline: as §4
[17] = target: T1, Alpha-crystallin A chain (Homo sapiens); assay: Inhibition of alphaA (66 to 80 residues) crystallin peptide aggregation assessed as decrease in peptide-receptor complex and measured after 72 hrs by ESI-MS analysis; outline: as §3
[18] = Binding affinity to histidine in aqueous solution assessed as gibbs free energy change at 1 mM by isothermal titration calorimetry; outline: as §1
[19] = Binding affinity to lysine in deuterium oxide solution assessed as change in complexation induced chemical shift at 2 mM by 1H NMR analysis
[20] = target: T1, Alpha-crystallin A chain (Homo sapiens); assay: Binding affinity to alphaA (66 to 80 residues) crystallin peptide in aqueous solution assessed as change in enthalpy at 1 mM by isothermal titration calorimetry; outline: as §1
[21] = Binding affinity to aspartic acid in aqueous solution assessed as change in enthalpy at 1 mM by isothermal titration calorimetry; outline: as §1
[22] = target: T1, Alpha-crystallin A chain (Homo sapiens); assay: Binding affinity to alphaA (66 to 80 residues) crystallin peptide in aqueous solution assessed as gibbs free energy change at 1 mM by isothermal titration calorimetry; outline: as §1
[23] = Binding affinity to arginine in aqueous solution assessed as association constant at 1 mM by isothermal titration calorimetry; outline: as §1
[24] = Binding affinity to lysine in aqueous solution assessed as change in enthalpy at 1 mM by isothermal titration calorimetry; outline: as §1
[25] = Binding affinity to arginine in aqueous solution assessed as gibbs free energy change at 1 mM by isothermal titration calorimetry; outline: as §1
[26] = Binding affinity to arginine in aqueous solution assessed as change in enthalpy at 1 mM by isothermal titration calorimetry; outline: as §1
[27] = Binding affinity to arginine in aqueous solution assessed as change in entropy at 1 mM by isothermal titration calorimetry; outline: as §2
[28] = Binding affinity to lysine in aqueous solution assessed as association constant at 1 mM by isothermal titration calorimetry; outline: as §1
[29] = Binding affinity to lysine in aqueous solution assessed as gibbs free energy change at 1 mM by isothermal titration calorimetry; outline: as §1
[30] = Binding affinity to lysine in aqueous solution assessed as change in entropy at 1 mM by isothermal titration calorimetry; outline: as §2

Row | Ka [1] | TdeltaS [2] [kcal/mol] | Activity [4] | inhibition [5] | TdeltaS [6] [kcal/mol] | Activity [7] | Activity [8] | inhibition [9] | Ka [12] | deltaH [13] [kcal/mol] | inhibition [14] | Activity [15] [nm] | inhibition [16] | inhibition [17] | deltaG [18] | Activity [19] | deltaH [20] [kcal/mol] | deltaG [22] | Ka [23] | deltaH [24] [kcal/mol] | further results | SMILES
1 | 2.4 10^3/M | -1.84 | Active | Dose-Dependent Effect | 9.48 | Active | Active | Active | 14.9 10^3/M | -7.53 | Active | 202 | Active | Active | -5.69 kcal/mol | Active | 4.89 | -4.59 kcal/mol |  |  | deltaG [3]: -3.9 kcal/mol; TdeltaS [10]: 2.9 kcal/mol; Ka [11]: 7.3 10^3/M; deltaH [21]: -1 kcal/mol | OCCCCc1cc(C(CCCO)c2cc(C(CCCO)c3cc(C(CCCO)c4ccc(O)c(CNCc5ccccc5)c4O)c(O)c(CNCc4ccccc4)c3O)c(O)c(CNCc3ccccc3)c2O)c(O)c(CNCc2ccccc2)c1O (centres undefined)
2 | 1360 10^3/M | 6.91 | inactive | Dose-Dependent Effect | 0.092 | inactive | Active | inactive | 2.94 10^3/M | -2.59 | Active | 1920 | Active | inactive | -9.5 kcal/mol and -9.51 kcal/mol | Active | -8.28 | -8.37 kcal/mol | 7.27 10^3/M | -12.1 | deltaG [25]: -5.27 kcal/mol and -5.28 kcal/mol; deltaH [26]: -15.7 kcal/mol; TdeltaS [27]: -10.4 kcal/mol; Ka [28]: 5.89 10^3/M; deltaG [29]: -5.62 kcal/mol; TdeltaS [30]: -6.45 kcal/mol | CCCc1cc(C(CC)c2cc(C(CC)c3cc(C(CC)c4ccc(O)c(CS(=O)(=O)O)c4O)c(O)c(CS(=O)(=O)O)c3O)c(O)c(CS(=O)(=O)O)c2O)c(O)c(CS(=O)(=O)O)c1O (centres undefined)
3 | 380 10^3/M | 3.75 | inactive | Dose-Dependent Effect | 4.38 | inactive | Active | inactive | 3.44 10^3/M | -1.05 | Active | 3740 | Active | inactive | -4.8 kcal/mol | Active | -3.23 | -7.61 kcal/mol and -7.6 kcal/mol | 3.64 10^3/M | -6.74 | deltaG [25]: -4.9 kcal/mol; deltaH [26]: -15.2 kcal/mol; TdeltaS [27]: -10.2 kcal/mol; Ka [28]: 4.45 10^3/M; deltaG [29]: -4.98 kcal/mol and -4.97 kcal/mol; TdeltaS [30]: -1.76 kcal/mol | O=S(=O)(O)CCCc1cc(C(CCS(=O)(=O)O)c2cc(C(CCS(=O)(=O)O)c3cc(C(CCS(=O)(=O)O)c4ccc(O)cc4O)c(O)cc3O)c(O)cc2O)c(O)cc1O (centres undefined)
